Assay results published in the M2OR odorant receptor database.
Where a chain is given by its changes, count along the chain named.

test system: T1, OR3A1; settings: stereoisomer not certain
T1 sequence (whole entry): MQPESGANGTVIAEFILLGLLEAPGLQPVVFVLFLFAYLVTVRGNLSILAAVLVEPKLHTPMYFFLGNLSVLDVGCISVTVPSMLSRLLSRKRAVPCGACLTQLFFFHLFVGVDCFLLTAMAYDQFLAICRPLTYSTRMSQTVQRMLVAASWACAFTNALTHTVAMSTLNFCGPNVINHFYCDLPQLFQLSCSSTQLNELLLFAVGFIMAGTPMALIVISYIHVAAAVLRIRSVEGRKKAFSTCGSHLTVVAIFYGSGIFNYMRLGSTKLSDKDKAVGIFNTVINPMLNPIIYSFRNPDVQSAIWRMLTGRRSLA
Procedure, shortened: (§1)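 Whether a receptor–molecule pair is responsive (active) rests on the original authors' judgment that its measured signal was statistically different from baseline. Pairs without that judgment are non-responsive (inactive). Sources used varied assay methods, commonly transient luciferase assays in mammalian cell lines.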
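Further: active if original authors judged signal statistically different from baseline.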

Odorant receptor agonist call, inactive:
CCCCCCC=CCCC=O
CC1=C(O)C(=O)OC1C (stereo unspecified)
CCC1OC(=O)C(O)=C1C (stereo unspecified)
CC1=C(O)C(=O)C(C)O1 (stereo unspecified)
CCCC(S)CCOC(C)=O (stereo unspecified)
CC1=NC(C)C(C)S1 (stereo unspecified)
Cc1cnc(C)c(C)n1
CCC1OC(C)=C(O)C1=O (stereo unspecified)

biological target: T2, OR3A2 (Homo sapiens) (UniProt P47893); settings: stereoisomer not certain
T2 sequence (whole entry): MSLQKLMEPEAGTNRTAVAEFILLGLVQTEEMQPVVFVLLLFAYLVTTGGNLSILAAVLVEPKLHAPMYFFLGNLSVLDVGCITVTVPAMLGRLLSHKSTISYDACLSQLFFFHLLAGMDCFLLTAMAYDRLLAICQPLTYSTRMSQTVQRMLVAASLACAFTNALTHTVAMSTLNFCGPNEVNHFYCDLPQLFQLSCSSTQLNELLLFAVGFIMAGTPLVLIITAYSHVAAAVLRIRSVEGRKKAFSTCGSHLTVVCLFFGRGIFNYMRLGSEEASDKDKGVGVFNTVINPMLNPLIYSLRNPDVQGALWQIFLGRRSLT
Procedure, shortened: as §1

Odorant receptor agonist call, inactive:
CCCCCCC=CCCC=O
CC1=C(O)C(=O)OC1C (stereo unspecified)
CC1CCCCCCCCCCCCC(=O)C1 (stereo unspecified)
CCC1OC(=O)C(O)=C1C (stereo unspecified)
CCCCC(S)C(C)CO (stereo unspecified)
CC1=C(O)C(=O)C(C)O1 (stereo unspecified)
CC(CO)CS (stereo unspecified)
CCCC(S)CCOC(C)=O (stereo unspecified)
CC(=O)c1c(C)c([N+](=O)[O-])c(C(C)(C)C)c([N+](=O)[O-])c1C
CCC(S)C(C)CO (stereo unspecified)
CC1=NC(C)C(C)S1 (stereo unspecified)
Cc1cnc(C)c(C)n1
CCCCCC(S)C(C)CO (stereo unspecified)
CCCCCC(=O)C(C)C(C)=O (stereo unspecified)
CCC1OC(C)=C(O)C1=O (stereo unspecified)

test system: T3, OR3A2 R317K; settings: stereoisomer not certain
T3 sequence (whole entry): T2 sequence (whole entry) with R317K
Procedure, shortened: as §1

Odorant receptor agonist call, inactive:
CCCCCCC=CCCC=O
CC1=C(O)C(=O)OC1C (stereo unspecified)
CCC1OC(=O)C(O)=C1C (stereo unspecified)
CC1=C(O)C(=O)C(C)O1 (stereo unspecified)
CCCC(S)CCOC(C)=O (stereo unspecified)
CC1=NC(C)C(C)S1 (stereo unspecified)
Cc1cnc(C)c(C)n1
CCC1OC(C)=C(O)C1=O (stereo unspecified)

biological target: T4, OR3A3 (Homo sapiens) (UniProt P47888); settings: stereoisomer not certain
T4 sequence (whole entry): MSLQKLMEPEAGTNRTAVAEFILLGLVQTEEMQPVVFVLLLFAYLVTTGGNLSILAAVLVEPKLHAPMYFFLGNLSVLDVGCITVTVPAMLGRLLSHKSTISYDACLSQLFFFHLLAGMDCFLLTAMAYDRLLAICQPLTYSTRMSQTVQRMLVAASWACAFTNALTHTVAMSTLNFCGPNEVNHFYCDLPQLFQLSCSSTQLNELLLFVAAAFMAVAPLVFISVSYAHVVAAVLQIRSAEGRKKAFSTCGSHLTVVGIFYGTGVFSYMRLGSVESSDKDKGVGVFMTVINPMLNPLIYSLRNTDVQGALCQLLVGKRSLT
Procedure, shortened: as §1

Odorant receptor agonist call, inactive:
CCCCCCC=CCCC=O
CC1=C(O)C(=O)OC1C (stereo unspecified)
CC1CCCCCCCCCCCCC(=O)C1 (stereo unspecified)
CCC1OC(=O)C(O)=C1C (stereo unspecified)
CCCCC(S)C(C)CO (stereo unspecified)
CC1=C(O)C(=O)C(C)O1 (stereo unspecified)
CC(CO)CS (stereo unspecified)
CCCC(S)CCOC(C)=O (stereo unspecified)
CC(=O)c1c(C)c([N+](=O)[O-])c(C(C)(C)C)c([N+](=O)[O-])c1C
CCC(S)C(C)CO (stereo unspecified)
CC1=NC(C)C(C)S1 (stereo unspecified)
Cc1cnc(C)c(C)n1
CCCCCC(S)C(C)CO (stereo unspecified)
CCCCCC(=O)C(C)C(C)=O (stereo unspecified)
CCC1OC(C)=C(O)C1=O (stereo unspecified)
